Data taken from ChEMBL document CHEMBL3046167, “Activity of meadowfoam (Limnanthes alba) seed meal glucolimnanthin degradation products against soilborne pathogens” (J Agric Food Chem, 2012).
Converted amounts (≈) assume the structure as drawn. The source made the active and inactive calls. The rule behind the calls is not given here.

What was measured:
Meloidogyne hapla [1] = test: Antiparasitic activity against Meloidogyne hapla J2 assessed as larvicidal activity after 24 hr; type: functional, organism-based; settings: J2, 24 h
How it was run: (§1)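 M. hapla J2 (tomato-cultured isolate) in 96-well plates, 40–60 J2 per well in water with test solution in DMSO (final DMSO 2% v/v). Incubated covered in the dark at 25 °C for 24 h, then mortality scored visually. Compounds were then removed and replaced with water, and mortality was rescored after another 24 h. EC50 was taken from dose-response regression. Eight wells per concentration; experiments were run at least twice.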

[2] = test system: Globisporangium irregulare; test: Antiparasitic activity against Pythium irregulare assessed as culture diameter at 0.5 mg/ml after 24 hr; type: functional
How it was run: (§2)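 P. irregulare: 3-mm agar plugs from 1-week cultures (20 °C, dark) were placed in wells with water plus test solution in DMSO (final 2% DMSO). Exposure was 24 h at 25 °C in the dark. Plugs were then rinsed, blotted and placed on PDA with 250 mg/L ampicillin. Colony diameter was measured after 48 h at 20 °C, excluding dead plugs, and expressed as % of the water control. EC50 was derived by regression. Eight wells per concentration.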

[3] = test system: Globisporangium irregulare; test: Antiparasitic activity against Pythium irregulare assessed as culture diameter at 0.3 mg/ml after 24 hr; type: functional; how it was run: as §2
[4] = test system: Globisporangium irregulare; test: Antiparasitic activity against Pythium irregulare assessed as culture diameter after 24 hr; type: functional, organism-based; how it was run: as §2
Meloidogyne hapla [5] = test: Antiparasitic activity against Meloidogyne hapla J2 assessed as larvicidal activity for 24 hr measured after replacement with water; type: functional, organism-based; settings: J2, 24 h; how it was run: as §1
[6] = test system: Globisporangium irregulare; test: Antiparasitic activity against Pythium irregulare assessed as culture diameter at 0.15 mg/ml after 24 hr; type: functional; how it was run: as §2
[7] = test system: Globisporangium irregulare; test: Antiparasitic activity against Pythium irregulare assessed as culture diameter at 0.75 mg/ml after 24 hr; type: functional; how it was run: as §2
[8] = test system: Globisporangium irregulare; test: Antiparasitic activity against Pythium irregulare assessed as culture diameter at 0.05 mg/ml after 24 hr; type: functional; how it was run: as §2
[9] = test system: Globisporangium irregulare; test: Antiparasitic activity against Pythium irregulare assessed as culture diameter at <= 0.3 mg/ml after 24 hr; type: functional, organism-based; how it was run: as §2
Verticillium dahliae [10] = test: Antiparasitic activity against Verticillium dahliae assessed as culture diameter at 0.001 mg/ml after 24 hr; type: functional
How it was run: (§3)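 V. dahliae: 3-mm plugs from 3-week cultures (20 °C, dark) were exposed for 24 h at 25 °C in wells of water with 2% DMSO and test compound. Plugs were then rinsed, blotted and plated on PDA with 250 mg/L ampicillin. Diameter was measured after 1 week at 20 °C, excluding non-growing plugs, and expressed as % of the water control. Eight wells per concentration.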

Verticillium dahliae [11] = test: Antiparasitic activity against Verticillium dahliae assessed as culture diameter at 0.2 mg/ml after 24 hr; type: functional; how it was run: as §3
Verticillium dahliae [12] = test: Antiparasitic activity against Verticillium dahliae assessed as culture diameter at 0.05 mg/ml after 24 hr; type: functional; how it was run: as §3
[13] = test system: Globisporangium irregulare; test: Antiparasitic activity against Pythium irregulare assessed as culture morality after 24 hr; type: functional, organism-based
How it was run: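 P. irregulare plugs were exposed in wells to compounds in 2% DMSO for 24 h at 25 °C, then rinsed and plated on ampicillin-amended PDA. Plugs failing to grow were counted as dead, giving percentage mortality per treatment. EC50 was estimated from dose-response regression. Eight replicate wells per concentration; experiments were run at least twice.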

[14] = test system: Globisporangium irregulare; test: Antiparasitic activity against Pythium irregulare assessed as culture diameter at 0.025 mg/ml after 24 hr; type: functional; how it was run: as §2
[15] = test system: Globisporangium irregulare; test: Antiparasitic activity against Pythium irregulare assessed as culture diameter at 0.075 mg/ml after 24 hr; type: functional; how it was run: as §2
[16] = test system: Globisporangium irregulare; test: Antiparasitic activity against Pythium irregulare assessed as culture diameter at 0.2 mg/ml after 24 hr; type: functional; how it was run: as §2
[17] = test system: Globisporangium irregulare; test: Antiparasitic activity against Pythium irregulare assessed as culture diameter at 0.1 mg/ml after 24 hr; type: functional; how it was run: as §2
Verticillium dahliae [18] = test: Antiparasitic activity against Verticillium dahliae assessed as culture diameter at 0.01 mg/ml after 24 hr; type: functional; how it was run: as §3
Verticillium dahliae [19] = test: Antiparasitic activity against Verticillium dahliae assessed as culture diameter at 0.03 mg/ml after 24 hr; type: functional; how it was run: as §3
Verticillium dahliae [20] = test: Antiparasitic activity against Verticillium dahliae assessed as culture diameter at 0.005 mg/ml after 24 hr; type: functional; how it was run: as §3
Verticillium dahliae [21] = test: Antiparasitic activity against Verticillium dahliae assessed as culture diameter at 0.1 mg/ml after 24 hr; type: functional; how it was run: as §3
Verticillium dahliae [22] = test: Antiparasitic activity against Verticillium dahliae assessed as culture diameter at 0.08 mg/ml after 24 hr; type: functional; how it was run: as §3
Verticillium dahliae [23] = test: Antiparasitic activity against Verticillium dahliae assessed as culture diameter after 24 hr; type: functional, organism-based; how it was run: as §3
Verticillium dahliae [24] = test: Antiparasitic activity against Verticillium dahliae assessed as culture diameter at 0.02 mg/ml after 24 hr; type: functional; how it was run: as §3

**Q.** How did the EC50 (Meloidogyne hapla [1]) turn out when `COc1cccc(CC(N)=S)c1` was run?
**A.** 245 µg/mL (≈ 1350 µM)

**Q.** And the mortality at 500 µg/mL [2]?
**A.** 0%

**Q.** And the mortality at 300 µg/mL [3]?
**A.** 0%

**Q.** What about the EC50 [4] of the same molecule?
**A.** 750 µg/mL (≈ 4140 µM)

**Q.** And the EC50 (Meloidogyne hapla [5])?
**A.** 584 µg/mL (≈ 3220 µM)

**Q.** And the mortality at 150 µg/mL [6]?
**A.** 0%

**Q.** What about the mortality at 750 µg/mL [7] of the same molecule?
**A.** 0%

**Q.** What about the mortality at 50 µg/mL [8] of the same molecule?
**A.** 0%

**Q.** What about the Activity [9] of the same molecule?
**A.** inactive

**Q.** For `COc1cccc(CN=C=S)c1` [3-METHOXYBENXYL ISOTHIOCYANATE], which mortality at 1 µg/mL (Verticillium dahliae [10]) is on record?
**A.** 0%

**Q.** And the EC50 (Meloidogyne hapla [1])?
**A.** 2 µg/mL (≈ 11.2 µM)

**Q.** What about the mortality at 200 µg/mL (Verticillium dahliae [11]) of the same molecule?
**A.** 69%

**Q.** And the mortality at 50 µg/mL (Verticillium dahliae [12])?
**A.** 19%

**Q.** And the EC50 [13]?
**A.** 50 µg/mL (≈ 279 µM)

**Q.** What about the mortality at 25 µg/mL [14] of the same molecule?
**A.** 0%

**Q.** What about the mortality at 75 µg/mL [15] of the same molecule?
**A.** 56%

**Q.** And the mortality at 200 µg/mL [16]?
**A.** 88%

**Q.** What about the EC50 (Meloidogyne hapla [5]) of the same molecule?
**A.** 3 µg/mL (≈ 16.7 µM)

**Q.** What about the mortality at 100 µg/mL [17] of the same molecule?
**A.** 63%

**Q.** And the mortality at 10 µg/mL (Verticillium dahliae [18])?
**A.** 0%

**Q.** What about the mortality at 150 µg/mL [6] of the same molecule?
**A.** 88%

**Q.** What about the mortality at 30 µg/mL (Verticillium dahliae [19]) of the same molecule?
**A.** 0%

**Q.** What about the mortality at 50 µg/mL [8] of the same molecule?
**A.** 54%

**Q.** And the mortality at 5 µg/mL (Verticillium dahliae [20])?
**A.** 0%

**Q.** And the mortality at 100 µg/mL (Verticillium dahliae [21])?
**A.** 50%

**Q.** And the mortality at 80 µg/mL (Verticillium dahliae [22])?
**A.** 7%

**Q.** And the EC50 (Verticillium dahliae [23])?
**A.** 100 µg/mL (≈ 558 µM)

**Q.** And the mortality at 20 µg/mL (Verticillium dahliae [24])?
**A.** 0%
